Source: ChEMBL document CHEMBL2375313, “Synthesis, in vitro antitumor evaluation and DNA-binding study of novel tetrahydroquinolines and some derived tricyclic and tetracyclic ring systems” (Eur J Med Chem, 2013)

Tests used:
Assay type in all cases: functional
DU-145 = assay: Cytotoxicity against human DU145 cells assessed as growth inhibition at 10 uM after 48 hrs by sulphorhodamine B assay; details: DU-145, 48 h, read-out: GI
Summary of the method: (§1)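 NCI-60 one-dose screen per the NCI Drug Evaluation Branch protocol. Cells given a single 10 µM concentration with 48 h continuous exposure. Growth estimated by sulphorhodamine B protein assay. Result expressed as percentage growth inhibition relative to untreated growth.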

UO-31 = assay: Cytotoxicity against human UO31 cells assessed as growth inhibition at 10 uM after 48 hrs by sulphorhodamine B assay; details: UO-31, 48 h, read-out: GI; summary of the method: as §1
PC-3 = assay: Cytotoxicity against human PC3 cells assessed as growth inhibition at 10 uM after 48 hrs by sulphorhodamine B assay; details: PC-3, 48 h, read-out: GI; summary of the method: as §1
SR = assay: Cytotoxicity against human SR cells assessed as growth inhibition at 10 uM after 48 hrs by sulphorhodamine B assay; details: read-out: GI; summary of the method: as §1
[1] = Cytotoxicity against human EKVX cells assessed as growth inhibition at 10 uM after 48 hrs by sulphorhodamine B assay; details: read-out: GI; summary of the method: as §1
SNB-19 = assay: Cytotoxicity against human SNB19 cells assessed as growth inhibition at 10 uM after 48 hrs by sulphorhodamine B assay; details: SNB-19, 48 h, read-out: GI; summary of the method: as §1
SF-295 = assay: Cytotoxicity against human SF295 cells assessed as growth inhibition at 10 uM after 48 hrs by sulphorhodamine B assay; details: SF-295, 48 h, read-out: GI; summary of the method: as §1
A549 = assay: Cytotoxicity against human A549 cells assessed as growth inhibition at 10 uM after 48 hrs by sulphorhodamine B assay; details: A549, 48 h, read-out: GI; summary of the method: as §1
A498 = assay: Cytotoxicity against human A498 cells assessed as growth inhibition at 10 uM after 48 hrs by sulphorhodamine B assay; details: A498, 48 h, read-out: GI; summary of the method: as §1
SK-OV-3 = assay: Cytotoxicity against human SKOV3 cells assessed as growth inhibition at 10 uM after 48 hrs by sulphorhodamine B assay; details: SK-OV-3, 48 h, read-out: GI; summary of the method: as §1
MDA-MB-468 = assay: Cytotoxicity against human MDA-MB-468 cells assessed as growth inhibition at 10 uM after 48 hrs by sulphorhodamine B assay; details: MDA-MB-468, 48 h, read-out: GI; summary of the method: as §1
HOP-92 = assay: Cytotoxicity against human HOP92 cells assessed as growth inhibition at 10 uM after 48 hrs by sulphorhodamine B assay; details: HOP-92, 48 h, read-out: GI; summary of the method: as §1
MOLT-4 = assay: Cytotoxicity against human MOLT4 cells assessed as growth inhibition at 10 uM after 48 hrs by sulphorhodamine B assay; details: MOLT-4, 48 h, read-out: GI; summary of the method: as §1
SK-MEL-2 = assay: Cytotoxicity against human SK-MEL-2 cells assessed as growth inhibition at 10 uM after 48 hrs by sulphorhodamine B assay; details: SK-MEL-2, 48 h, read-out: GI; summary of the method: as §1
T47D = assay: Cytotoxicity against human T47D cells assessed as growth inhibition at 10 uM after 48 hrs by sulphorhodamine B assay; details: read-out: GI; summary of the method: as §1
NCI-H23 = assay: Cytotoxicity against human NCI-H23 cells assessed as growth inhibition at 10 uM after 48 hrs by sulphorhodamine B assay; details: NCI-H23, 48 h, read-out: GI; summary of the method: as §1
HT-29 = assay: Cytotoxicity against human HT-29 cells assessed as growth inhibition at 10 uM after 48 hrs by sulphorhodamine B assay; details: HT-29, 48 h, read-out: GI; summary of the method: as §1
K562 = assay: Cytotoxicity against human K562 cells assessed as growth inhibition at 10 uM after 48 hrs by sulphorhodamine B assay; details: K562, 48 h, read-out: GI; summary of the method: as §1
MCF7 = assay: Cytotoxicity against human MCF7 cells assessed as growth inhibition at 10 uM after 48 hrs by sulphorhodamine B assay; details: MCF7, 48 h, read-out: GI; summary of the method: as §1
HL-60(TB) = assay: Cytotoxicity against human HL-60(TB) cells assessed as growth inhibition at 10 uM after 48 hrs by sulphorhodamine B assay; details: HL-60, 48 h, read-out: GI
Summary of the method: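 NCI-60 one-dose primary screen run to the Drug Evaluation Branch protocol. Cells are exposed to a single 10 µM concentration for 48 h continuously, and growth is read by SRB protein assay. Data are reported as percent growth of treated cells, expressed as % growth inhibition.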

NCI/ADR-RES = assay: Cytotoxicity against human NCI/ADR-RES cells assessed as growth inhibition at 10 uM after 48 hrs by sulphorhodamine B assay; details: read-out: GI; summary of the method: as §1
SK-MEL-5 = assay: Cytotoxicity against human SK-MEL-5 cells assessed as growth inhibition at 10 uM after 48 hrs by sulphorhodamine B assay; details: SK-MEL-5, 48 h, read-out: GI; summary of the method: as §1
HCT-116 = assay: Cytotoxicity against human HCT116 cells assessed as growth inhibition at 10 uM after 48 hrs by sulphorhodamine B assay; details: HCT-116, 48 h, read-out: GI; summary of the method: as §1
NCI-H522 = assay: Cytotoxicity against human NCI-H522 cells assessed as growth inhibition at 10 uM after 48 hrs by sulphorhodamine B assay; details: NCI-H522, 48 h, read-out: GI; summary of the method: as §1
M14 = assay: Cytotoxicity against human M14 cells assessed as growth inhibition at 10 uM after 48 hrs by sulphorhodamine B assay; details: M14, 48 h, read-out: GI; summary of the method: as §1
OVCAR-4 = assay: Cytotoxicity against human OVCAR4 cells assessed as growth inhibition at 10 uM after 48 hrs by sulphorhodamine B assay; details: OVCAR-4, 48 h, read-out: GI; summary of the method: as §1
UACC-62 = assay: Cytotoxicity against human UACC62 cells assessed as growth inhibition at 10 uM after 48 hrs by sulphorhodamine B assay; details: UACC-62, 48 h, read-out: GI; summary of the method: as §1
RPMI-8226 = assay: Cytotoxicity against human RPMI8226 cells assessed as growth inhibition at 10 uM after 48 hrs by sulphorhodamine B assay; details: RPMI-8226, 48 h, read-out: GI; summary of the method: as §1
SF-268 = assay: Cytotoxicity against human SF268 cells assessed as growth inhibition at 10 uM after 48 hrs by sulphorhodamine B assay; details: SF-268, 48 h, read-out: GI; summary of the method: as §1
CAKI-1 = assay: Cytotoxicity against human Caki1 cells assessed as growth inhibition at 10 uM after 48 hrs by sulphorhodamine B assay; details: CAKI-1, 48 h, read-out: GI; summary of the method: as §1
ACHN = assay: Cytotoxicity against human ACHN cells assessed as growth inhibition at 10 uM after 48 hrs by sulphorhodamine B assay; details: read-out: GI; summary of the method: as §1
OVCAR-5 = assay: Cytotoxicity against human OVCAR5 cells assessed as growth inhibition at 10 uM after 48 hrs by sulphorhodamine B assay; details: OVCAR-5, 48 h, read-out: GI; summary of the method: as §1
IGROV-1 = assay: Cytotoxicity against human IGROV1 cells assessed as growth inhibition at 10 uM after 48 hrs by sulphorhodamine B assay; details: IGROV-1, 48 h, read-out: GI; summary of the method: as §1
Hs-578T = assay: Cytotoxicity against human Hs578T cells assessed as growth inhibition at 10 uM after 48 hrs by sulphorhodamine B assay; details: read-out: GI; summary of the method: as §1
HCT-15 = assay: Cytotoxicity against human HCT15 cells assessed as growth inhibition at 10 uM after 48 hrs by sulphorhodamine B assay; details: HCT-15, 48 h, read-out: GI; summary of the method: as §1
U-251 = assay: Cytotoxicity against human U251 cells assessed as growth inhibition at 10 uM after 48 hrs by sulphorhodamine B assay; details: U-251, 48 h, read-out: GI; summary of the method: as §1
CCRF-CEM = assay: Cytotoxicity against human CCRF-CEM cells assessed as growth inhibition at 10 uM after 48 hrs by sulphorhodamine B assay; details: read-out: GI; summary of the method: as §1
LOX IMVI = assay: Cytotoxicity against human LOXIMVI cells assessed as growth inhibition at 10 uM after 48 hrs by sulphorhodamine B assay; details: read-out: GI; summary of the method: as §1
SNB-75 = assay: Cytotoxicity against human SNB75 cells assessed as growth inhibition at 10 uM after 48 hrs by sulphorhodamine B assay; details: SNB-75, 48 h, read-out: GI; summary of the method: as §1
MDA-MB-435 = assay: Cytotoxicity against human MDA-MB-435 cells assessed as growth inhibition at 10 uM after 48 hrs by sulphorhodamine B assay; details: MDA-MB-435, 48 h, read-out: GI; summary of the method: as §1
RXF 393 = assay: Cytotoxicity against human RXF393 cells assessed as growth inhibition at 10 uM after 48 hrs by sulphorhodamine B assay; details: RXF 393, 48 h, read-out: GI; summary of the method: as §1

## COc1ccc(-c2c3c(nc4nc[nH]c(=O)c24)C(C)CCC3)cc1 (configuration not stated)
DU-145
  inhibition of growth at 10 µM: < 10%
UO-31
  inhibition of growth at 10 µM: < 10%
PC-3
  inhibition of growth at 10 µM: < 10%
SR
  inhibition of growth at 10 µM: < 10%
[1]
  inhibition of growth at 10 µM: < 10%
SNB-19
  inhibition of growth at 10 µM: < 10%
SF-295
  inhibition of growth at 10 µM: < 10%
A549
  inhibition of growth at 10 µM: < 10%
A498
  inhibition of growth at 10 µM: < 10%
SK-OV-3
  inhibition of growth at 10 µM: < 10%
MDA-MB-468
  inhibition of growth at 10 µM: 21.5%
HOP-92
  inhibition of growth at 10 µM: < 10%
MOLT-4
  inhibition of growth at 10 µM: < 10%
SK-MEL-2
  inhibition of growth at 10 µM: < 10%
T47D
  inhibition of growth at 10 µM: < 10%
NCI-H23
  inhibition of growth at 10 µM: 13.8%
HT-29
  inhibition of growth at 10 µM: < 10%
K562
  inhibition of growth at 10 µM: < 10%
MCF7
  inhibition of growth at 10 µM: < 10%
HL-60(TB)
  inhibition of growth at 10 µM: < 10%
NCI/ADR-RES
  inhibition of growth at 10 µM: 20%
SK-MEL-5
  inhibition of growth at 10 µM: < 10%
HCT-116
  inhibition of growth at 10 µM: < 10%
NCI-H522
  inhibition of growth at 10 µM: 20.8%
M14
  inhibition of growth at 10 µM: < 10%
OVCAR-4
  inhibition of growth at 10 µM: < 10%
UACC-62
  inhibition of growth at 10 µM: < 10%
RPMI-8226
  inhibition of growth at 10 µM: < 10%
SF-268
  inhibition of growth at 10 µM: < 10%
CAKI-1
  inhibition of growth at 10 µM: < 10%
ACHN
  inhibition of growth at 10 µM: < 10%
OVCAR-5
  inhibition of growth at 10 µM: < 10%
IGROV-1
  inhibition of growth at 10 µM: < 10%
Hs-578T
  inhibition of growth at 10 µM: < 10%
HCT-15
  inhibition of growth at 10 µM: 13.7%
U-251
  inhibition of growth at 10 µM: 19%
CCRF-CEM
  inhibition of growth at 10 µM: < 10%
LOX IMVI
  inhibition of growth at 10 µM: < 10%
SNB-75
  inhibition of growth at 10 µM: 34.3%
MDA-MB-435
  inhibition of growth at 10 µM: < 10%
RXF 393
  inhibition of growth at 10 µM: < 10%

## CC1CCCc2c1nc(N)c(C#N)c2-c1ccc(Cl)cc1 (configuration not stated)
DU-145
  inhibition of growth at 10 µM: < 10%
UO-31
  inhibition of growth at 10 µM: < 10%
PC-3
  inhibition of growth at 10 µM: < 10%
SR
  inhibition of growth at 10 µM: < 10%
[1]
  inhibition of growth at 10 µM: 39.5%
SNB-19
  inhibition of growth at 10 µM: 20.5%
SF-295
  inhibition of growth at 10 µM: < 10%
A549
  inhibition of growth at 10 µM: < 10%
A498
  inhibition of growth at 10 µM: 21.7%
SK-OV-3
  inhibition of growth at 10 µM: < 10%
MDA-MB-468
  inhibition of growth at 10 µM: 36.5%
HOP-92
  inhibition of growth at 10 µM: 10%
MOLT-4
  inhibition of growth at 10 µM: < 10%
SK-MEL-2
  inhibition of growth at 10 µM: 15%
T47D
  inhibition of growth at 10 µM: 17.2%
NCI-H23
  inhibition of growth at 10 µM: < 10%
HT-29
  inhibition of growth at 10 µM: < 10%
K562
  inhibition of growth at 10 µM: 11.8%
MCF7
  inhibition of growth at 10 µM: 31.5%
HL-60(TB)
  inhibition of growth at 10 µM: < 10%
NCI/ADR-RES
  inhibition of growth at 10 µM: < 10%
SK-MEL-5
  inhibition of growth at 10 µM: < 10%
HCT-116
  inhibition of growth at 10 µM: < 10%
NCI-H522
  inhibition of growth at 10 µM: < 10%
M14
  inhibition of growth at 10 µM: < 10%
OVCAR-4
  inhibition of growth at 10 µM: 10.1%
UACC-62
  inhibition of growth at 10 µM: 24.2%
RPMI-8226
  inhibition of growth at 10 µM: 18.2%
SF-268
  inhibition of growth at 10 µM: 11.3%
CAKI-1
  inhibition of growth at 10 µM: < 10%
ACHN
  inhibition of growth at 10 µM: < 10%
OVCAR-5
  inhibition of growth at 10 µM: < 10%
IGROV-1
  inhibition of growth at 10 µM: < 10%
Hs-578T
  inhibition of growth at 10 µM: 25%
HCT-15
  inhibition of growth at 10 µM: < 10%
U-251
  inhibition of growth at 10 µM: < 10%
CCRF-CEM
  inhibition of growth at 10 µM: 13.3%
LOX IMVI
  inhibition of growth at 10 µM: < 10%
SNB-75
  inhibition of growth at 10 µM: 26.8%
MDA-MB-435
  inhibition of growth at 10 µM: < 10%
RXF 393
  inhibition of growth at 10 µM: < 10%
